# Bioassay records as filed in PubChem BioAssay.
# NR1D1 modulator: modulates human Rev-erb alpha binding to DNA. Rev-erbα–FITC-DNA binding, fluorescence polarization, 90 min. AID 1259318. activity, % at 10 µM. P20393. hit rate 0.79% among 370,000;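 active = activity above about 14%, limit read from the data; passing the limit was not always enough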;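 note: 0% = DMSO wells with 35 nM protein and 100% = DMSO wells with 750 nM protein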
# Target sequence (P20393 whole entry, looked up): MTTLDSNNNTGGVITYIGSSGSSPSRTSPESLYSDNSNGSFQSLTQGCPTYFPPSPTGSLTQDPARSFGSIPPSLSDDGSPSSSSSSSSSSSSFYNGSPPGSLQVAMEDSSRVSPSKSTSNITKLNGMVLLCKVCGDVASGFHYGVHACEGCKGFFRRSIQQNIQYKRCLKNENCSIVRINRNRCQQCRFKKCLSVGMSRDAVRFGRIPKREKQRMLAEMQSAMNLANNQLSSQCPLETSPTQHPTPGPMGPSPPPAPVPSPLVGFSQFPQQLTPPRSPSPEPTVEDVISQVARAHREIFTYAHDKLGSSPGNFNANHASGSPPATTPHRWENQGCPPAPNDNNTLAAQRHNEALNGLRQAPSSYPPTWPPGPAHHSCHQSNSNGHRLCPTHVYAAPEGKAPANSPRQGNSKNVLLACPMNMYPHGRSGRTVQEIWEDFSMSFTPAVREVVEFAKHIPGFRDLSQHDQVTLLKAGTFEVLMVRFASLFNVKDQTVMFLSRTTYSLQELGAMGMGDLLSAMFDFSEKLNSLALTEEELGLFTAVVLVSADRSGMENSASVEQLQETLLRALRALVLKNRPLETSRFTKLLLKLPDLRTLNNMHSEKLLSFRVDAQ
# hiPSC survival: enhancers of human iPSC single-cell survival; hiPSC single-cell survival, ATPlite luminescence; 100% = ROCK inhibitor wells, 0% = DMSO; survival enhancement, % at 20 µM; hit rate 0.044% among 360,000; in the data active = survival enhancement above about 18%;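 note: cells exposed to compounds for 16 hours before the ATP read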
# PG9 binder: small molecules binding HIV-1 gp120 antibody PG9 | TR-FRET gp120-PG9 antibody binding | inhibition, % at 6.7 µM | hit rate 0.43% among 360,000 | AID 624416; in the data active = inhibition above about 8.5%
# MIN6 prolif: inducers of beta-cell replication in MIN6 cells; proliferation, % at 10 µM; hit rate 0.29% among 330,000; MIN6 cells proliferation, ATPlite luminescence, 48 h; cells starved in 0.2% serum; 100% = growth in 10% serum;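 active = compounds whose signal lies at least 3.5 SD above the mean of all wells on their plate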;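 note: 0% = DMSO-treated cells in low-serum medium and 100% = 10% serum control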
# T cruzi repl: T. cruzi replication inhibition; T. cruzi beta-gal in NIH3T3, luminescence, 90 h; inhibition, % (no concentration beside the values); hit rate 1.4% among 300,000; AID 1885;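 active = mean inhibition across valid replicates above about 55%, limit read from the data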;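 note: signal also drops with host cell toxicity which is not excluded here; 0% = plate median of DMSO wells and 100% = zero luminescence signal; higher percent means less beta-gal luminescence so fewer parasites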
#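 Test system: β-gal T. cruzi (Tulahuen C4) inside NIH/3T3 cells / Quantity: 5,000 cells/well / Measured by: luminescence from GalScreen with 0.05% NP40, read after 60 min / Medium: DMEM plus 2% FBS / Measure: parasite load inhibition, % / Reagent: Tulahuen C4 trypomastigotes, 5000/well / Schedule: co-culture of at least 90 h after 3 h attachment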
# TAG inh: inhibitors of triacylglycerol accumulation; H9c2 cells, Nile Red lipid (TAG) fluorescence; cells loaded with 200 µM oleic acid; inhibition, % at 12.5 µM; hit rate 0.66% among 230,000;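 active = pattern-corrected inhibition of lipid staining of at least 50% with the nuclear-stain viability signal not falling by more than 50%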;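 note: 0% = DMSO wells and 100% = triacsin C control wells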
# PG9 bind confirm: confirmation of small molecules binding HIV-1 gp120 antibody PG9 | inhibition, % at 6.7 µM | hit rate 90% among 1,500 | AID 651571 | TR-FRET PG9 antibody binding, biochemical | shares compounds with PG9 binder; in the data active = inhibition above about 9%
# PGV04 Ab binding: counter-screen for PG9 binders: binding control antibody PGV04. shares compounds with PG9 binder. hit rate 95% among 1,500. inhibition, % at 6.7 µM. TR-FRET PGV04 antibody-gp120 binding, biochemical; in the data active = inhibition above about 9.5%
# PG9 binder DR: small molecules binding HIV-1 gp120 antibody PG9 | shares compounds with PG9 binder | TR-FRET PG9 antibody-gp120 binding inhibition | IC50, µM | 95 tested, under 10 active; in the data active = IC50 below about 10 µM
# PGV04 binding DR: PGV04 binding, dose response counter-screen; shares compounds with PG9 binder; TR-FRET binding to control antibody PGV04; IC50, µM; hit rate 20% among 95; AID 651937
# PG126 DR counter: counter-screen for PG9 binders: binding to control antibody PG126. hit rate 20% among 95. IC50, µM. TR-FRET binding to antibody PG126, counterscreen. shares compounds with PG9 binder
# Numbers without * were called inactive; i = inactive; . = no result given. A selection: hits, their analogues and other compounds. The true share with any hit is near 2.9%. Cut-off read from the data, not from the text of the source, unless noted: active = IC50 below about 9 µM; inactive = the rest.
SMILES,NR1D1 modulator,hiPSC survival,PG9 binder,MIN6 prolif,T cruzi repl,TAG inh,PG9 bind confirm,PGV04 Ab binding,others
Cc1cc(C)c2c(N)c(C(=O)Nc3ccccc3Cl)sc2n1,0.5,-0.1,-1.3,-0.6,38.9,-9.5,.,.,
Cc1ccc(NC(=O)c2cccs2)cc1[N+](=O)[O-],-1.1,-0.6,-2.0,-1.5,-10.8,0.7,.,.,
CC1Cc2ccccc2N1C(=O)COC(=O)c1ccc(N(C)C)cc1 (stereo unspecified),6.2,-0.2,11.8*,-2.0,.,-26.2,13.1*,15.9*,
COc1cccc(-c2nnc(NC(=O)Cc3cccs3)s2)c1,16.2,-0.5,12.7*,-1.7,-11.2,-6.5,18.3*,38.9*,
N#Cc1c(SCC(=O)O)nc(-c2ccccc2)c2c1CCCC2,-6.9,1.2,13.0*,-0.4,15.4,.,18.6*,23.6*,
Cc1cc(N2C(=O)C(O)=C(C(=O)c3ccc(C)o3)C2c2cccc(Cl)c2)no1 (stereo unspecified),-2.4,-1.9,8.7*,.,.,1.7,17.4*,23.7*,
CC(C)NC(=O)N(C)C[C@H]1Oc2ccc(NC(=O)CCC(F)(F)F)cc2C(=O)N([C@H](C)CO)C[C@@H]1C,3.3,1.5,0.3,2.5,.,-4.7,.,.,
CSc1ncccc1C(=O)OCC(=O)c1ccc(C)s1,17.4,0.3,16.0*,-3.2,.,-10.9,15.7*,38.3*,
CCOC(=O)c1sc(=NC(=O)c2ccccc2Br)n(C)c1C,7.6,-0.5,14.8*,1.2,10.0,.,21.9*,44.5*,
CCCCn1nnc(NC(=O)c2sc3cc(Cl)ccc3c2Cl)n1,-3.1,0.6,14.5*,-3.4,-2.0,-9.7,26.5*,36.5*,
O=C(C1CCCN1S(=O)(=O)c1cccc2nsnc12)N1CCCCCC1 (stereo unspecified),-2.5,0.4,-1.2,-0.4,3.8,-2.9,.,.,
COC(=O)c1cc(-c2ccc(OC)c(OC)c2)c2c(=O)[nH]c(=O)n(C)c2n1,7.4,-0.5,21.1*,7.5,-1.6,.,21.3*,28.8*,
CCOC(=O)N1CCN(C(=O)CCCCCn2c(=S)[nH]c3cc4c(cc3c2=O)OCO4)CC1,0.5,-0.3,8.7*,1.6,11.7,-2.7,3.0,15.6*,
O=C(Nc1sc2c(c1C(=O)O)CCCC2)c1ccc(Cl)cc1,3.1,1.7,-2.3,-2.4,-3.7,-8.1,.,.,
CCOc1ccc(CCN2C(=O)C(=O)N([C@@H](Cc3ccc(O)cc3)CN3CCC[C@H]3CN3C(=O)C(=O)NC[C@@H]3Cc3ccc(O)cc3)C[C@@H]2Cc2ccccc2)cc1,6.5,1.0,-0.7,.,.,.,.,.,
O=C(O)c1cccc(N2C(=O)c3cc4cccc(Br)c4cc3C2=O)c1,5.5,-0.8,14.0*,-4.2,-10.0,.,16.1*,21.6*,
Cc1csc(C(C#N)C(=O)c2ccncc2)n1 (stereo unspecified),-3.6,7.2,-2.3,-2.1,-3.9,-2.4,.,.,
CC(OC(=O)c1ccc2c(=O)n3c(nc2c1)CCC3)C(N)=O (stereo unspecified),-3.4,-0.7,-0.2,-1.8,3.5,-3.1,.,.,
COc1cccc(C(=O)N=c2sc3cc(S(C)(=O)=O)ccc3n2C)c1,6.8,-0.7,38.5*,-3.0,7.0,.,46.3*,60.2*,
CSc1ncccc1C(=O)OCc1ccc(C#N)cc1,2.5,-2.3,9.8*,2.0,6.6,-26.2,15.1*,20.5*,
